pEC50, pIC50: −log10 of the molar value.
How the values were obtained:
CCRF-CEM [1] = experiment: Effective concentration for cytoprotective effect against HIV-1 infection in CEM cells; No protection of cells to HIV-induced Killing; type: functional, cell-based, Homo sapiens
In short: (§1)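 CEM-SS cells in RPMI 1640 without phenol red (5% FBS, 2 mM L-glutamine, gentamicin), resuspended at 1×10^5 cells/mL, infected with HIV-1 RF at MOI 0.01-0.05. Sterols dissolved in DMSO, serially diluted in medium (final DMSO ≤1%), top concentration 100 μg/mL. Incubated 6 days at 37 °C, 5% CO2. Cytoprotection read by XTT tetrazolium viability, relative to uninfected untreated controls.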

[2] = system: Human immunodeficiency virus 2; experiment: Inhibition of HIV-2 (CBL20) nediated cytotoxicity in CEM (human leukemia) cells.; details: Human immunodeficiency virus 2, CCRF-CEM
[3] = system: Human immunodeficiency virus 1; experiment: Inhibition of HIV-1 mediated cytotoxicity in CEM (human leukemia) cells.; type: functional, organism-based; details: Human immunodeficiency virus 1, CCRF-CEM; in short: as §1
CCRF-CEM [4] = experiment: Effective concentration was tested for cytoprotective effect against HIV-1 infection in CEM cells; type: functional, cell-based; details: Homo sapiens; in short: as §1
CCRF-CEM [5] = experiment: Effective concentration was tested for cytoprotective effect against HIV-2 CBL 20 strain infection in CEM cells; type: functional, cell-based; details: Homo sapiens
In short: (§2)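 HIV-2 strain CBL20 infection of CEM cells at MOI 0.01-0.05. Sterols in DMSO, diluted in complete medium (final DMSO ≤1%), maximum 100 μg/mL. Uninfected CEM-SS controls run for toxicity. XTT viability read after 6 days in culture at 37 °C, 5% CO2. Protection expressed as percent of uninfected, untreated controls.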

CCRF-CEM [6] = experiment: Effective concentration for cytoprotective effect against HIV-2 CBL 20 strain infection in CEM cells; No protection of cells to HIV-induced Killing; type: functional, cell-based, Homo sapiens; in short: as §2
CCRF-CEM [7] = experiment: Inhibitory concentration for cytoprotective effect against HIV-1 infection in CEM cells.; type: functional, cell-based; details: Homo sapiens; in short: as §1
CCRF-CEM [8] = experiment: Effective concentration for cytoprotective effect against HIV-2 infection in CEM cells; No protection of cells to HIV-induced Killing; type: functional, cell-based; details: Homo sapiens
In short: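 Anticytopathicity test against HIV-2 strain ROD in CEM cells at MOI 0.01-0.05. Cells were held in RPMI 1640 with 5% FBS, and sterols were given from DMSO stocks (final DMSO ≤1%), up to 100 μg/mL. Cultures ran 6 days at 37 °C. Protection from viral killing was scored as percent, with host-cell cytotoxicity assessed in parallel.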

## CC(C)CCC[C@@H](COS(=O)(=O)[O-])[C@H]1CCC2C3CC=C4[C@H](O)[C@H](OS(=O)(=O)[O-])[C@H](O)C[C@]4(C)C3CC[C@@]21C.[Na+].[Na+] (some centres undefined)
CCRF-CEM [1]
  EC50: No protection

## CC(C)CC[C@@H](O)[C@@H](C)[C@H]1CCC2C3C[C@H](OS(=O)(=O)O)C4C[C@@H](OS(=O)(=O)O)CC[C@]4(C)C3=CC[C@@]21C (some centres undefined)
[2]
  pIC50: < 3.79
[3]
  pIC50: < 3.79
CCRF-CEM [4]
  pEC50: 4.72
CCRF-CEM [5]
  pEC50: 3.89

## CC(C)C(CCOS(=O)(=O)[O-])CC[C@@H](C)[C@H]1[C@@H](O)[C@H](O)C2[C@]3(O)C[C@@H](O)[C@@]4(O)C[C@@H](O)CC[C@]4(C)C3CC[C@@]21C.[Na+] (some centres undefined)
CCRF-CEM [1]
  EC50: No protection
[2]
  pIC50: < 3.79
CCRF-CEM [6]
  EC50: No protection
[3]
  pIC50: < 3.79

## CC(C)CCC[C@@H](COS(=O)(=O)O)[C@H]1CCC2C3CC=C4C[C@H](O)[C@@H](OS(=O)(=O)O)C[C@]4(C)C3CC[C@@]21C (some centres undefined)
[2]
  pIC50: < 3.79
[3]
  pIC50: < 3.79
CCRF-CEM [4]
  pEC50: 4.01

## C=C(C)CCC[C@@H](COS(=O)(=O)O)[C@H]1CC[C@H]2[C@@H]3CC[C@]4(O)[C@H](O)[C@H](OS(=O)(=O)O)CC[C@]4(C)[C@H]3CC[C@]12C
[2]
  pIC50: < 3.80
[3]
  pIC50: < 3.80
CCRF-CEM [4]
  pEC50: 4.07
CCRF-CEM [5]
  pEC50: 4.41

## CC(C)CCC[C@@H](COS(=O)(=O)O)[C@H]1CC[C@H]2[C@@H]3CCC4[C@H](O)[C@H](OS(=O)(=O)O)CC[C@]4(C)[C@H]3[C@@H](O)C[C@]12C (some centres undefined)
[2]
  pIC50: < 3.80
[3]
  pIC50: < 3.50
CCRF-CEM [4]
  pEC50: 3.80
CCRF-CEM [5]
  pEC50: 3.96

## CC(C)[C@H](CC[C@@H](C)[C@H]1C[C@H](OS(=O)(=O)[O-])[C@H]2[C@@H]3[C@H](O)[C@H](O)C4C[C@@H](O)CC[C@]4(C)[C@H]3CC[C@@]21C)OC1OCC(O)C(O)C1O.[Na+] (some centres undefined)
CCRF-CEM [7]
  pIC50: < 3.91
CCRF-CEM [1]
  EC50: No protection
[2]
  pIC50: 4.16
CCRF-CEM [6]
  EC50: No protection

## CC(C)C(C)CC[C@@H](C)[C@H]1CC[C@H]2[C@@H]3C[C@H](OS(=O)(=O)O)C4C[C@H](OS(=O)(=O)O)[C@@H](OS(=O)(=O)O)C[C@]4(C)[C@H]3CC[C@]12C (some centres undefined)
[2]
  pIC50: 4.25
[3]
  pIC50: 4.25
CCRF-CEM [4]
  pEC50: 5.22
CCRF-CEM [5]
  pEC50: 5.70

## CC(CC[C@@H](C)[C@H]1CC[C@H]2[C@@H]3C[C@H](OS(=O)(=O)O)C4C[C@H](OS(=O)(=O)O)[C@@H](OS(=O)(=O)O)C[C@]4(C)[C@H]3CC[C@]12C)C(C)(C)C (some centres undefined)
[2]
  pIC50: 4.39
[3]
  pIC50: 4.39
CCRF-CEM [4]
  pEC50: 5.22
CCRF-CEM [5]
  pEC50: 5.52

## CCC(C)(C)C(C)CC[C@@H](C)[C@H]1CC[C@H]2[C@@H]3C[C@H](OS(=O)(=O)O)C4C[C@H](OS(=O)(=O)O)[C@@H](OS(=O)(=O)O)C[C@]4(C)[C@H]3CC[C@]12C (some centres undefined)
[2]
  pIC50: 4.03
[3]
  pIC50: 4.77
CCRF-CEM [4]
  pEC50: 5.52
CCRF-CEM [5]
  pEC50: 5.15

## C=C(C)CCC[C@@H](COS(=O)(=O)O)[C@H]1CC[C@H]2[C@@H]3CCC4[C@H](O)[C@H](OS(=O)(=O)O)CC[C@]4(C)[C@H]3CC[C@]12C (some centres undefined)
[2]
  pIC50: < 3.79
[3]
  pIC50: < 3.79
CCRF-CEM [4]
  pEC50: 4.01
CCRF-CEM [5]
  pEC50: 3.79

## C[C@H](CCC(=O)NC(CO)CS(=O)(=O)O)[C@H]1[C@@H](O)[C@H](O)[C@H]2[C@@H]3C[C@@H](O)[C@@]4(O)C[C@@H](O)CC[C@]4(C)[C@H]3CC[C@]12C (some centres undefined)
CCRF-CEM [1]
  EC50: No protection
[2]
  pIC50: < 3.76
CCRF-CEM [6]
  EC50: No protection
[3]
  pIC50: < 3.76

## CC(C)CC[C@@H](O)[C@@H](C)[C@H]1CC[C@H]2[C@@H]3C[C@H](OS(=O)(=O)O)C4C[C@@H](OS(=O)(=O)O)CC[C@]4(C)[C@H]3CC[C@]12C (some centres undefined)
[3]
  pIC50: < 3.80
CCRF-CEM [4]
  pEC50: 4.32

## CC(=O)O[C@@H]1C[C@H]2[C@@H]3C[C@H](OP(=O)([O-])OC4OC(CO)C(O)C(O)C4O)C4C[C@@H](OS(=O)(=O)[O-])CC[C@]4(C)[C@H]3CC[C@]2(C)[C@H]1[C@H](C)CCCC(C)C.[Na+].[Na+] (some centres undefined)
CCRF-CEM [1]
  EC50: No protection
[2]
  pIC50: < 3.90
[3]
  pIC50: < 3.90
CCRF-CEM [8]
  pEC50: 4.89

## CC(C)CCC[C@@H](COS(=O)(=O)O)[C@H]1CC[C@H]2[C@@H]3CCC4[C@H](O)[C@H](OS(=O)(=O)O)CC[C@]4(C)[C@H]3[C@@H](O)[C@@H](O)[C@]12C (some centres undefined)
[2]
  pIC50: < 3.82
[3]
  pIC50: < 3.82
CCRF-CEM [4]
  pEC50: 3.91
CCRF-CEM [5]
  pEC50: 3.97

## CC(=O)O[C@H](CCC(C)C)[C@@H](C)[C@H]1CC[C@H]2[C@@H]3C[C@H](OS(=O)(=O)O)C4C[C@@H](OS(=O)(=O)O)CC[C@]4(C)[C@H]3CC[C@]12C (some centres undefined)
[3]
  pIC50: < 3.83
CCRF-CEM [4]
  pEC50: 4.89

## CC(C)[C@H](CC[C@@H](C)[C@H]1C[C@H](OS(=O)(=O)[O-])[C@H]2[C@@H]3C[C@H](O)C4C[C@@H](O)CC[C@]4(C)[C@H]3CC[C@@]21C)OC1OCC(O)C(O)C1O.[Na+] (some centres undefined)
CCRF-CEM [1]
  EC50: No protection
[2]
  pIC50: < 3.90
CCRF-CEM [6]
  EC50: No protection
[3]
  pIC50: < 3.90

## CC(C)C1(CC[C@@H](C)[C@H]2CC[C@@]3(C)C4C[C@H](OS(=O)(=O)O)C5C[C@H](OS(=O)(=O)O)[C@@H](OS(=O)(=O)O)C[C@]5(C)C4=CC[C@]23C)CC1C (some centres undefined)
[2]
  pIC50: 4.29
[3]
  pIC50: < 3.89
CCRF-CEM [4]
  pEC50: 4.89
CCRF-CEM [5]
  pEC50: 5.10

## COC1([C@@H]2C=C3[C@H](O)C[C@]4(O)C(CC[C@@]5(C)C4[C@@H](OS(=O)(=O)[O-])[C@H](O)[C@@H]5[C@H](C)/C=C/[C@H](CO)C(C)C)[C@@]3(C)CC2)OCC(O)C(O)C1O.[Na+] (some centres undefined)
CCRF-CEM [1]
  EC50: No protection
[2]
  pIC50: < 4.19
[3]
  pIC50: 4.19

## CC(C)CCC[C@@H](COS(=O)(=O)O)[C@H]1CCC2C3CC=C4[C@@H](O)[C@H](OS(=O)(=O)O)CC[C@]4(C)C3CC[C@@]21C (some centres undefined)
[2]
  pIC50: < 3.79
[3]
  pIC50: < 3.49
CCRF-CEM [4]
  pEC50: 3.62
CCRF-CEM [5]
  pEC50: 4.10

## CC(=O)O[C@H](CCC(C)C)[C@@H](C)[C@H]1CCC2C3C[C@H](OS(=O)(=O)O)C4C[C@@H](OS(=O)(=O)O)CC[C@]4(C)C3=CC[C@@]21C (some centres undefined)
[2]
  pIC50: < 3.82
[3]
  pIC50: < 3.82
CCRF-CEM [4]
  pEC50: 4.74
CCRF-CEM [5]
  pEC50: 5.52

## CC(C)CCC[C@@H](COS(=O)(=O)O)[C@H]1CC[C@H]2[C@@H]3CC[C@H]4C[C@H](OS(=O)(=O)O)CC[C@]4(C)[C@H]3CC[C@]12C
[2]
  pIC50: < 3.81
[3]
  pIC50: < 3.51
CCRF-CEM [4]
  pEC50: 3.79
CCRF-CEM [5]
  pEC50: < 4.20
